How the values were obtained:
[1] = target: T1, Voltage-gated L-type calcium channel (Homo sapiens, UniProt Q13936+Q13698+Q01668+O60840); experiment: Inhibition of voltage-dependent L-type calcium channel in human U373MG cells assessed as protection against oxygen glucose deprivation/reperfusion-induced injury by measuring recovery of cell viability at 1 uM administered at onset of reperfusion period measured after 16 hrs by alamar blue assay relative to control; assay type: cell-based
Outline: (§1)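 U-373 MG astrocytoma cells seeded at 30000 cells/ml and grown 24 or 48 h (37 °C/5% CO2). OGD: 24 h at 37 °C in glucose-free DMEM pre-bubbled with 95% N2/5% CO2, in a sealed nitrogen-flushed chamber. Then 16 h reperfusion in normal medium; compounds added at reperfusion, diluted from DMSO stock (DMSO ≤0.1%). Viability by alamarBlue, 4 h at 37 °C, fluorescence ex 530–560/em 590 nm. Expressed as % recovery from injury, mean ± S.E. of ≥3 experiments in sixuplicate.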

[2] = target: T1, Voltage-gated L-type calcium channel; experiment: Inhibition of voltage-dependent L-type calcium channel in human U373MG cells assessed as protection against oxygen glucose deprivation/reperfusion-induced injury by measuring recovery of cell viability at 20 uM administered at onset of reperfusion period measured after 16 hrs by alamar blue assay relative to control; assay type: cell-based; outline: as §1
[3] = target: T1, Voltage-gated L-type calcium channel; experiment: Inhibition of voltage-dependent L-type calcium channel in human SH-SY5Y cells assessed as protection against glutamate-induced excitotoxicity by measuring recovery of cell viability at 1 uM measured after 24 hrs by alamar blue-based fluorescence method relative to control
[4] = target: T1, Voltage-gated L-type calcium channel; experiment: Inhibition of voltage-dependent L-type calcium channel in human SH-SY5Y cells assessed as protection against glutamate-induced excitotoxicity by measuring recovery of cell viability at 20 uM measured after 24 hrs by alamar blue-based fluorescence method relative to control
[5] = target: T2, Voltage-gated L-type calcium channel (Rattus norvegicus, UniProt P22002+Q02485+P27732); experiment: Inhibition of voltage-dependent L-type calcium channel in Wistar rat brain slices assessed as protection against oxygen glucose deprivation/reperfusion-induced injury by measuring recovery of LDH release at 20 uM administered at onset of reperfusion period measured after 90 mins by spectrophotometric assay relative to control; parameters: scale not given: the % may be the effect or the level left; conditions: 1.5 h
[6] = target: T2, Voltage-gated L-type calcium channel; experiment: Inhibition of voltage-dependent L-type calcium channel in Wistar rat brain slices assessed as protection against oxygen glucose deprivation/reperfusion-induced injury by measuring recovery of edema formation at 20 uM administered at onset of reperfusion period measured after 90 mins relative to control; parameters: scale not given: the % may be the effect or the level left; conditions: 1.5 h
[7] = system: Left cardiac atrium; experiment: Negative inotropic activity in guinea pig left atrium assessed as decrease in developed tension at 5 x 10^-7 M relative to control; assay type: ADME, tissue-based, Cavia porcellus; parameters: scale not given: the % may be the effect or the level left; conditions: 0.5 µM
[8] = system: Left cardiac atrium; experiment: Negative inotropic activity in guinea pig left atrium assessed as decrease in developed tension at 0.001 to 100 uM relative to control; assay type: ADME, tissue-based; conditions: Cavia porcellus
[9] = system: Right cardiac atrium; experiment: Negative chronotropic activity in guinea pig spontaneously beating right atrium assessed as decrease in atrial rate at 10^-5 M relative to control; assay type: ADME, tissue-based, Cavia porcellus; parameters: scale not given: the % may be the effect or the level left; conditions: 10 µM
[10] = system: Aorta; experiment: Inhibition of calcium-induced contraction in K+-depolarized guinea pig aortic strips at 10^-4 M relative to control; assay type: tissue-based; conditions: Cavia porcellus
[11] = system: Left cardiac atrium (Cavia porcellus); experiment: Negative inotropic activity in guinea pig left atrium assessed as decrease in developed tension
[12] = system: Right cardiac atrium; experiment: Negative chronotropic activity in guinea pig right atrium assessed as decrease in atrial rate at 5 x 10^-6 M relative to control; parameters: scale not given: the % may be the effect or the level left; conditions: 5 µM
[13] = system: Right cardiac atrium; experiment: Negative chronotropic activity in guinea pig spontaneously beating right atrium assessed as decrease in atrial rate; assay type: tissue-based; conditions: Cavia porcellus
[14] = system: Left cardiac atrium; experiment: Negative inotropic activity in guinea pig left atrium assessed as decrease in developed tension at 10^-6 M relative to control; assay type: ADME, tissue-based, Cavia porcellus; parameters: scale not given: the % may be the effect or the level left; conditions: 1 µM
[15] = system: Right cardiac atrium; experiment: Negative chronotropic activity in guinea pig spontaneously beating right atrium assessed as decrease in atrial rate at 5 x 10^-5 M relative to control; assay type: tissue-based, Cavia porcellus; parameters: scale not given: the % may be the effect or the level left; conditions: 50 µM
[16] = Selectivity ratio of EC50 for negative chronotropic activity in guinea pig spontaneously beating right atrium to EC50 for negative inotropic activity in guinea pig left atrium; assay type: ADME, tissue-based, Cavia porcellus
[17] = system: Left cardiac atrium; experiment: Negative inotropic activity in guinea pig left atrium assessed as decrease in developed tension at 5 x 10^-6 M relative to control; assay type: ADME, tissue-based, Cavia porcellus; parameters: scale not given: the % may be the effect or the level left; conditions: 5 µM
[18] = system: Right cardiac atrium; experiment: Negative chronotropic activity in guinea pig spontaneously beating right atrium assessed as decrease in atrial rate at 5 x 10^-6 M relative to control; assay type: ADME, tissue-based, Cavia porcellus; parameters: scale not given: the % may be the effect or the level left; conditions: 5 µM
[19] = system: Left cardiac atrium; experiment: Negative inotropic activity in guinea pig left atrium assessed as decrease in developed tension at 10^-4 M relative to control; assay type: ADME, tissue-based, Cavia porcellus; parameters: scale not given: the % may be the effect or the level left; conditions: 100 µM
[20] = system: Right cardiac atrium; experiment: Negative inotropic activity in guinea pig right atrium assessed as decrease in developed tension at 10^-4 M relative to control; assay type: ADME, tissue-based, Cavia porcellus; parameters: scale not given: the % may be the effect or the level left; conditions: 100 µM
[21] = system: Right cardiac atrium; experiment: Negative chronotropic activity in guinea pig spontaneously beating right atrium assessed as decrease in atrial rate at 10^-4 M relative to control; assay type: ADME, tissue-based, Cavia porcellus; parameters: scale not given: the % may be the effect or the level left; conditions: 100 µM
[22] = system: Right cardiac atrium; experiment: Negative chronotropic activity in guinea pig spontaneously beating right atrium assessed as decrease in atrial rate at 10^-6 M relative to control; assay type: ADME, tissue-based, Cavia porcellus; parameters: scale not given: the % may be the effect or the level left; conditions: 1 µM
[23] = system: Left cardiac atrium; experiment: Negative inotropic activity in guinea pig left atrium assessed as decrease in developed tension at 5 x 10^-5 M relative to control; assay type: ADME, tissue-based, Cavia porcellus; parameters: scale not given: the % may be the effect or the level left; conditions: 50 µM
[24] = system: Aorta; experiment: Inhibition of calcium-induced contraction in K+-depolarized guinea pig aortic strips at 5 x 10^-5 M relative to control; assay type: tissue-based; conditions: Cavia porcellus
[25] = system: Right cardiac atrium; experiment: Negative inotropic activity in guinea pig right atrium assessed as decrease in developed tension at 10^-7 M relative to control; assay type: ADME, tissue-based, Cavia porcellus; parameters: scale not given: the % may be the effect or the level left; conditions: 0.1 µM
[26] = system: Right cardiac atrium; experiment: Negative chronotropic activity in guinea pig spontaneously beating right atrium assessed as decrease in atrial rate at 5 x 10^-7 M relative to control; assay type: ADME, tissue-based, Cavia porcellus; parameters: scale not given: the % may be the effect or the level left; conditions: 0.5 µM
[27] = system: Right cardiac atrium; experiment: Negative inotropic activity in guinea pig right atrium assessed as decrease in developed tension at 10^-5 M relative to control; assay type: ADME, tissue-based, Cavia porcellus; parameters: scale not given: the % may be the effect or the level left; conditions: 10 µM
[28] = system: Left cardiac atrium; experiment: Negative inotropic activity in guinea pig left atrium assessed as decrease in developed tension at 10^-5 M relative to control; parameters: scale not given: the % may be the effect or the level left; conditions: Left cardiac atrium, 10 µM
[29] = system: Right cardiac atrium; experiment: Negative chronotropic activity in guinea pig spontaneously beating right atrium assessed as decrease in atrial rate at 10^-7 M relative to control; assay type: ADME, tissue-based, Cavia porcellus; parameters: scale not given: the % may be the effect or the level left; conditions: 0.1 µM

Compound | Activity [1] | Activity [2] | Activity [3] | Activity [4] | Activity [5] | Activity [6] | EC50 [8] | Activity [9] | inhibition at 100 µM [10] | EC50 [11] | EC50 [13] | further results
CCOC(=O)C1=C(C)NC(C)=C(C(=O)OCC)C1c1c(-c2ccc([N+](=O)[O-])cc2)nc2sc(F)cn12 | 22.2% | 28.5% | 28.8% | 51.1% | 23.3% | 76.4% | 24 nM | 20% | 13% | 77 nM | – | Activity [7]: 78%; Activity [12]: 67%
CCOC(=O)C1=C(C)NC(C)=C(C(=O)OCC)C1c1c(-c2ccc(F)cc2)nc2sc(C)cn12 | 9.1% | 13.2% | 28.9% | 43.1% | – | – | – | – | 12% | – | 23 nM | Activity [14]: 37%; Activity [15]: 86%
COC(=O)C1=C(C)NC(C)=C(C(=O)OC)C1c1c(-c2cc(Br)c(OC)cc2OC)nc2sccn12 | < 5% | < 5% | < 5% | < 5% | – | – | 300 nM | – | 34% | – | 1670 nM | Ratio EC50 [16]: 25 to 56; Activity [17]: 63%; Activity [18]: 74%
CCOC(=O)C1=C(C)NC(C)=C(C(=O)OCC)C1c1c(-c2ccc(Cl)cc2)nc2sc(Cl)cn12 | < 5% | < 5% | 25.1% | 47.1% | – | – | 3500 nM | – | 45% | – | 1730 nM | Activity [19]: 73%; Activity [15]: 94%
CCOC(=O)C1=C(C)NC(C)=C(C(=O)OCC)C1c1c(-c2ccc([N+](=O)[O-])cc2)nc2sc(Cl)cn12 | 10.3% | 26.1% | < 5% | < 5% | – | – | 1370 nM | – | 12% | 2170 nM | – | Activity [19]: 74%; Activity [20]: 79%; Activity [21]: 25%
CCOC(=O)C1=C(C)NC(C)=C(C(=O)OCC)C1c1c(-c2cc(OC)ccc2OC)nc2sc(Br)cn12 | < 5% | 29.32% | < 5% | 57.6% | < 5% | < 5% | 26 nM | – | 22% | – | 120 nM | Ratio EC50 [16]: < 10; Activity [17]: 69%; Activity [22]: 94%
CCOC(=O)C1=C(C)NC(C)=C(C(=O)OCC)C1c1c(-c2ccc(F)c(F)c2)nc2sccn12 | < 5% | < 5% | 37.4% | 50.7% | 20.5% | 80.5% | 21 nM | – | 14% | – | 100 nM | Ratio EC50 [16]: < 10; Activity [7]: 83%; Activity [22]: 77%
CCOC(=O)C1=C(C)NC(C)=C(C(=O)OCC)C1c1c(-c2ccc(F)cc2)nc2sc(Br)cn12 | < 5% | < 5% | < 5% | < 5% | – | – | – | 25% | – | – | – | Activity [23]: 37%; inhibition at 50 µM [24]: 7%
CCOC(=O)C1=C(C)NC(C)=C(C(=O)OCC)C1c1c(-c2ccc(Cl)cc2)nc2sccn12 | < 5% | < 5% | 6.8% | 44.4% | – | – | 97 nM | – | 43% | 19 nM | – | Activity [19]: 61%; Activity [25]: 79%; Activity [26]: 38%
CCOC(=O)C1=C(C)NC(C)=C(C(=O)OCC)C1c1c(-c2cc([N+](=O)[O-])c(Cl)cc2Cl)nc2sc(Cl)cn12 | 16.5% | 15.4% | 40.8% | 40.7% | – | – | 81 nM | – | 17% | 220 nM | – | Activity [23]: 86%; Activity [27]: 82%; Activity [15]: 37%
CCOC(=O)C1=C(C)NC(C)=C(C(=O)OCC)C1c1c(-c2ccccc2F)nc2sccn12 | < 5% | 36.8% | 53.2% | 62.2% | – | – | 5150 nM | 86% | – | – | 980 nM | Activity [23]: 55%; inhibition at 50 µM [24]: 17%
CCOC(=O)C1=C(C)NC(C)=C(C(=O)OCC)C1c1c(-c2cc([N+](=O)[O-])c(Cl)cc2Cl)nc2sc(CC)cn12 | 21.2% | 26.7% | 14.7% | 41.6% | 18% | < 5% | 33 nM | 40% | 15% | 1470 nM | – | Activity [7]: 67%; Activity [27]: 58%
COC(=O)C1=C(C)NC(C)=C(C(=O)OC)C1c1ccccc1[N+](=O)[O-] [NIFEDIPINE] | 34.4% | 73.7% | 55% | 101.6% | – | – | – | – | – | – | 39 nM | Activity ([5]; Brain): 72.3%; Activity ([6]; Brain): 95.7%; Activity [28]: 97%; Activity [29]: 85%

Reference: ChEMBL document CHEMBL4385592, “4-Imidazo[2,1-b]thiazole-1,4-DHPs and neuroprotection: preliminary study in hits searching” (Eur J Med Chem, 2019)
